Assay results reported in ChEMBL document CHEMBL1148625, “3-(1,1-dioxo-2H-(1,2,4)-benzothiadiazin-3-yl)-4-hydroxy-2(1H)-quinolinones, potent inhibitors of hepatitis C virus RNA-dependent RNA polymerase” (J Med Chem, 2006).

What was measured:
[1] = target: T1, DNA polymerase alpha catalytic subunit (Homo sapiens, UniProt P09884); assay: Inhibitory activity against human DNA-polymerase-alpha
T1 sequence (P09884 whole entry): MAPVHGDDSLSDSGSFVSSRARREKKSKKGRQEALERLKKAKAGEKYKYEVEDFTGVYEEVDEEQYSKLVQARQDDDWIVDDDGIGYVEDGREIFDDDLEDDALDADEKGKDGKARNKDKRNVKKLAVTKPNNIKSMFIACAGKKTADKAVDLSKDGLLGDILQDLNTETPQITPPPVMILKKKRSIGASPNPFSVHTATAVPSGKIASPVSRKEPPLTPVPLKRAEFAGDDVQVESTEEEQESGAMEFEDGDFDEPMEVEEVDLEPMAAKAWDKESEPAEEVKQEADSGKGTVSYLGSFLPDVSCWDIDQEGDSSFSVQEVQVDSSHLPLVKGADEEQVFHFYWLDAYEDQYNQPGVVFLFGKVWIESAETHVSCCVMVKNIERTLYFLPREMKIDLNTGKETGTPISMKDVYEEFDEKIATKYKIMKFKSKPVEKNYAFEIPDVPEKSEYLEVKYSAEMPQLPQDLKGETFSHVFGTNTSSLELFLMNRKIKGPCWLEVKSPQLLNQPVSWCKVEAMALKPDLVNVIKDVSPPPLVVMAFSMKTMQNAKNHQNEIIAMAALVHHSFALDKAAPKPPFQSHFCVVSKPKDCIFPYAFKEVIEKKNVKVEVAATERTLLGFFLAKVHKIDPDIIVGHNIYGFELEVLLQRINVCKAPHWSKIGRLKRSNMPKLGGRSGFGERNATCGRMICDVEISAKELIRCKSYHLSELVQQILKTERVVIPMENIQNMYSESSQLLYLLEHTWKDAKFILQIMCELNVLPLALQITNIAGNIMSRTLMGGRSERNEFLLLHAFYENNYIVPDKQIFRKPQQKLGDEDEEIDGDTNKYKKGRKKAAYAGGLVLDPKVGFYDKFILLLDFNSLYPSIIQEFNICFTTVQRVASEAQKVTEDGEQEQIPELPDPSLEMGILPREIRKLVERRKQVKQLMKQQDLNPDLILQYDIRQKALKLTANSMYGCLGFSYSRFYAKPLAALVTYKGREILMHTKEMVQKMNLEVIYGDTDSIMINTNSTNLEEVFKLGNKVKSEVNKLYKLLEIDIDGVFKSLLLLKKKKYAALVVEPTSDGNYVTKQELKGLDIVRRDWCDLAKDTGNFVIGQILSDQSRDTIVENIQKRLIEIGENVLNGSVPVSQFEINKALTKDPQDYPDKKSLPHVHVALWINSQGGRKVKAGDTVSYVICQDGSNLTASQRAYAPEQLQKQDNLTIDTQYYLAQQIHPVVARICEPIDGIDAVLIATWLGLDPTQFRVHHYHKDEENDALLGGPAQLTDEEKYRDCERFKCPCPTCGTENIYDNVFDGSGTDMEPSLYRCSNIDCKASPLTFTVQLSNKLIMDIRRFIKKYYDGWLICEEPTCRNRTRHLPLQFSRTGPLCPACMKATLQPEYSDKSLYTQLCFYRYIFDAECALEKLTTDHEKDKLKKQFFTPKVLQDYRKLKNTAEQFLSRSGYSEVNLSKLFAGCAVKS

Genome polyprotein = Genome polyprotein (GB virus-B, UniProt Q69422); assay: Inhibitory activity against virus GBV-B polymerase
Genome polyprotein, sequence (Q69422 2275-2864 limits assumed): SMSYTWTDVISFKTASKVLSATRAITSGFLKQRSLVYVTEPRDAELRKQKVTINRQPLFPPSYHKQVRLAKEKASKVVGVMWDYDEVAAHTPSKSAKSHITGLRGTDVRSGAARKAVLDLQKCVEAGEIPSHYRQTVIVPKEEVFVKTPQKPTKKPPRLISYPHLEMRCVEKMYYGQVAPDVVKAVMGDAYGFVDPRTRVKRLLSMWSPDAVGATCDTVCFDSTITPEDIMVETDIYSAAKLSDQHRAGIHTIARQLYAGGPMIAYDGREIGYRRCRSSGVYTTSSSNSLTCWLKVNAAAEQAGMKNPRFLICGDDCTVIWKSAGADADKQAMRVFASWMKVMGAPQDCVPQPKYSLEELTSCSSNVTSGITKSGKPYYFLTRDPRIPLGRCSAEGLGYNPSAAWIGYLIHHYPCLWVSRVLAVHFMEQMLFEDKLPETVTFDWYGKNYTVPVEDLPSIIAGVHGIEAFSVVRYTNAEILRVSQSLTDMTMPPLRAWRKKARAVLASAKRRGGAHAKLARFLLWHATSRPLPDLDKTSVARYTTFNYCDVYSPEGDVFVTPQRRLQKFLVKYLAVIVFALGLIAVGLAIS

Cytochrome P450 2C9 = Cytochrome P450 2C9 (Homo sapiens, UniProt P11712); assay: Inhibition of CYP2C9 isozyme; format: ADME
Cytochrome P450 2C9, sequence (P11712 whole entry): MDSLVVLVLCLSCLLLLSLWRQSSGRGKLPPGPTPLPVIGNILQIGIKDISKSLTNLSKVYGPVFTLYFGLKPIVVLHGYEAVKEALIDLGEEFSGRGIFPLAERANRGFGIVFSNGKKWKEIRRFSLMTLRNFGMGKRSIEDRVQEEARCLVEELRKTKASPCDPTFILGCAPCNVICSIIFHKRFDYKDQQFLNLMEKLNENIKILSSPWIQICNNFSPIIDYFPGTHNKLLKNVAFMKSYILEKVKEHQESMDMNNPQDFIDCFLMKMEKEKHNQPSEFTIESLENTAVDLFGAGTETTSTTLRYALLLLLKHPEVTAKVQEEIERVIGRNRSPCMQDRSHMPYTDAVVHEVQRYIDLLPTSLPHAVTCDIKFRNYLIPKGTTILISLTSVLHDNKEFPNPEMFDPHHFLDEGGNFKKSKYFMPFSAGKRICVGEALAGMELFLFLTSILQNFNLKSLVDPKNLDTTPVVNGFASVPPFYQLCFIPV

Cytochrome P450 3A4 = Cytochrome P450 3A4 (Homo sapiens, UniProt P08684); assay: Effect on CYP3A4 induction; format: ADME
Cytochrome P450 3A4, sequence (P08684 whole entry): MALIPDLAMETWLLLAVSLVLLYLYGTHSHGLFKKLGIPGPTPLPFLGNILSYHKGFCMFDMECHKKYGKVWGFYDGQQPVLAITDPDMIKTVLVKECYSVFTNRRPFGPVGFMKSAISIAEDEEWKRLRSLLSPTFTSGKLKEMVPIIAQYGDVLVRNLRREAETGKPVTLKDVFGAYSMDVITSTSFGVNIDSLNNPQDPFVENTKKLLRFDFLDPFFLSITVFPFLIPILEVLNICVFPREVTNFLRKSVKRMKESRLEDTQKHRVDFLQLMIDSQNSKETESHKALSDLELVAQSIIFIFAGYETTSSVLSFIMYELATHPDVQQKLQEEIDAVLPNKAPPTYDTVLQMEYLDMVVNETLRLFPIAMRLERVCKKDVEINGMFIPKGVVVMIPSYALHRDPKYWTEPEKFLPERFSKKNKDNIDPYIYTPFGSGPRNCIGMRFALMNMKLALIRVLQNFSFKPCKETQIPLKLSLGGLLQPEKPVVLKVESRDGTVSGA

[2] = Volume of distribution in Beagle dog at 0.8 mg/kg, iv or 4.0 mg/kg, po; format: ADME, organism-based, Canis lupus familiaris; details: in vivo, read-out: Vdss
Outline: (§1)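 Single-dose study, with separate intravenous and oral administrations at the listed mg/kg. Plasma concentrations were followed over time, and mean values were derived for Cmax, T1/2, clearance (mL/min/kg), Vdss (L/kg) and oral bioavailability (%).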

[3] = target: T2, RNA-directed RNA polymerase (Hepacivirus hominis, UniProt O39930); assay: Inhibitory activity against HCV 1a NS5B RNA polymerase
T2 sequence (O39930 whole entry): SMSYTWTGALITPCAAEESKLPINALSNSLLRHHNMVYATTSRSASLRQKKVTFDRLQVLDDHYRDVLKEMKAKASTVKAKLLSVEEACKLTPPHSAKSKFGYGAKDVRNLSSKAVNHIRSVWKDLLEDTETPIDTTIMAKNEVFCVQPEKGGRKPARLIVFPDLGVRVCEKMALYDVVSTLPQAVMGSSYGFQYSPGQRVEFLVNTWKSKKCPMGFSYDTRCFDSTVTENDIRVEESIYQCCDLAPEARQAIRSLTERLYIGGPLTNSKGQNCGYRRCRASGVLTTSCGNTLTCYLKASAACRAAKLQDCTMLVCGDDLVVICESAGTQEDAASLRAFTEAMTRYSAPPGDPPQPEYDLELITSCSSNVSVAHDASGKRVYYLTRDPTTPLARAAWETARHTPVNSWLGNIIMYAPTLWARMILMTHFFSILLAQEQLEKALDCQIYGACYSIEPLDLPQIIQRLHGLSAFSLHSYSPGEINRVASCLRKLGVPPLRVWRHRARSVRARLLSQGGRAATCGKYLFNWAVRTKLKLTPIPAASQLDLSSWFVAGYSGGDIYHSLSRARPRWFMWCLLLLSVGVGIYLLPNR

Hepatitis C virus [4] = assay: Protein binding in Huh7 cells using HCV 1b replicon by a replicon cell assay; format: functional, organism-based, Hepacivirus hominis; details: genotype 1b, Huh-7
Outline: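 Replicon assay in Huh-7 cells run with α-acid glycoprotein, human serum albumin, or both added to the medium, to assess the effect of plasma protein binding on cellular activity.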

[5] = Half life in Beagle dog at 0.8 mg/kg, iv or 4.0mg/kg, po; format: ADME, organism-based, Canis lupus familiaris; parameters: dose 0.8 mg/kg; details: in vivo; outline: as §1
[6] = Oral bioavailability in Beagle dog at 0.8 mg/kg, iv or 4.0 mg/kg, po; format: ADME, organism-based, Canis lupus familiaris; details: in vivo; outline: as §1
[7] = target: T2, RNA-directed RNA polymerase; assay: Inhibitory activity against HCV 1b NS5B RNA polymerase; parameters: species or system Hepatitis C virus subtype 1b
Outline: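 Scintillation proximity polymerase assay with HCV NS5B (genotype 1b, J4 strain, Δ21 construct) at 50 or 10 nM. The reaction used [α-33P]GTP and GTP with 5′-biotinylated oligo(rG13)/poly(rC) in 20 mM Tris-Cl pH 7.5 containing MgCl2, KCl, DTT and 0.05% BSA. It ran 2 h at 25 °C, was stopped with an equal volume of 100 mM EDTA, then captured on streptavidin FlashPlates and counted; n = 4.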

Hepatitis C virus [8] = assay: Protein binding in Huh7 cells using HCV 1b replicon by a replicon cell assay in presence of HSA; format: functional, organism-based, Hepacivirus hominis; details: genotype 1b, Huh-7
[9] = Half life in Sprague-Dawley rat at 1.3 mg/kg, iv or 3.4 mg/kg, po; format: ADME, organism-based; details: in vivo
Outline: (§2)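 Single intravenous or oral doses given to Sprague-Dawley rats. Values are reported as means: Cmax (ng/mL), half-life (min), plasma clearance (mL/min/kg), steady-state volume of distribution (L/kg) and oral bioavailability F (%).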

Hepatitis C virus [10] = assay: Protein binding in Huh7 cells using HCV 1b replicon by a replicon cell assay in presence of alpha-acid glycoprotein; format: functional, organism-based, Hepacivirus hominis; details: genotype 1b, Huh-7
[11] = Clearance in Sprague-Dawley rat at 1.3 mg/kg, iv or 3.4 mg/kg, po; format: ADME, organism-based; details: in vivo; outline: as §2

For `O=c1c(C2=Nc3ccccc3S(=O)(=O)N2)c(O)c2cc(F)ccc2n1CCC1CC1`, the IC50 [1] was > 50000 nM, the IC50 (Genome polyprotein) was > 50000 nM and the IC50 (Cytochrome P450 2C9) was 1000 nM. For the same molecule, the Activity (Cytochrome P450 3A4) was “Active”, the Vd [2] was 0.15 L/kg and the IC50 [3] was 49 nM. The EC50 (Hepatitis C virus [4]) was 38 nM, the half-life [5] was 1.72 h and the bioavailability [6] was > 35%. For the same molecule, the IC50 [7] was 10 nM, the EC50 (Hepatitis C virus [8]) was 13000 nM and the half-life [9] was 3.04 h. The EC50 (Hepatitis C virus [10]) was 180 nM and the clearance [11] was 1.4 mL/min/kg.
